Tested on: B16-BL6
Assay: Antitumour activity against mouse B16-BL6 cells allografted in C57BL/6 mouse assessed as reduction in tumor mass at 30 mg/kg, ip administrated every other day relative to control
Assay type: functional
Summary of the method: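 Six-week-old male C57BL/6 mice received BL6-B16 murine melanoma cells subcutaneously in the dorsolateral flank, suspended in PBS. Once tumors reached about 100 mm³, the mice were randomised and dosed intraperitoneally every other day, with the drug dissolved in DMSO; controls received DMSO vehicle. Tumors were measured in two dimensions, V=(D x d²)/2, and weighed at the end. Five mice per group; mean ± SEM.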

COc1ccc(/C=C\c2cc(OC)c(OC)c(OC)c2)cc1OP(=O)(O)O [FOSBRETABULIN DISODIUM]
inhibition in vivo at 30 mg/kg: 31.3%
